Assay results published in ChEMBL document CHEMBL1155337, “N-substituted bis-C-alkyloxadiazolones as dual effectors: efficient intermediates to amidoximes or amidines and prodrug candidates of potent antimalarials” (Bioorg Med Chem Lett, 2009).
Active and inactive are the calls of the source. The calls are words filed in the database; no cut-off is given here.

Key:
[1] = test system: Plasmodium vinckei petteri; test: Antimalarial activity against Plasmodium vinckei petteri 279BY infected peroral daily dosed Swiss mice (Mus musculus) assessed as reduction in parasitaemia level measured after 4 days; type: functional; conditions: po, 96 h
Procedure, shortened: (§1)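 Female Swiss mice were infected with P. vinckei petteri 279BY on day 0. Compound was given intraperitoneally or orally once daily for four consecutive days (days 1–4 post infection). Three doses were tested per compound, with 3 mice per dose. Parasitemia was monitored against untreated control, and cleared animals were followed 28 days for recrudescence. ED50 was derived from the dose series.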

[2] = test system: Plasmodium vinckei petteri; test: Antimalarial activity against Plasmodium vinckei petteri 279BY infected in Swiss mice (Mus musculus) assessed as reduction in parasitaemia level at 10 mg/kg, intraperitoneal measured after 4 days; type: functional; conditions: ip, 96 h; procedure, shortened: as §1
Plasmodium falciparum = test: Antimalarial activity against chloroquine-sensitive Plasmodium falciparum Nigerian; type: functional, organism-based
Procedure, shortened: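 In vitro IC50 values are means of at least two independent experiments, each run in duplicate.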

[3] = test system: Plasmodium vinckei petteri; test: Antimalarial activity against Plasmodium vinckei petteri 279BY infected in Swiss mice (Mus musculus) at 10 mg/kg, intraperitoneal after 4 days; type: functional, organism-based; parameters: dose 10 mg/kg; procedure, shortened: as §1
Mus musculus [4] = test: Toxicity in Plasmodium vinckei petteri 279BY infected Swiss mice (Mus musculus) at >10 mg/kg, intraperitoneally; type: organism-based; conditions: in vivo, ip
Mus musculus [5] = test: Toxicity in Plasmodium vinckei petteri 279BY infected Swiss mice (Mus musculus) at 5 mg/kg, intraperitoneally; type: organism-based; parameters: dose 5 mg/kg, route intraperitoneal; conditions: in vivo, ip
[6] = test system: Plasmodium vinckei petteri; test: Antimalarial activity against Plasmodium vinckei petteri 279BY infected in Swiss mice (Mus musculus) assessed as reduction in parasitaemia level at 5 mg/kg, intraperitoneally relative to control; type: functional; parameters: scale not given: the % may be the effect or the level left; conditions: route intraperitoneal; procedure, shortened: as §1
[7] = test system: Plasmodium vinckei petteri; test: Antimalarial activity against Plasmodium vinckei petteri 279BY infected intraperitoneally daily dosed Swiss mice (Mus musculus) assessed as reduction in parasitaemia after 28 days; type: functional; conditions: ip, 672 h; procedure, shortened: as §1
[8] = test system: Plasmodium vinckei petteri; test: Antimalarial activity against Plasmodium vinckei petteri 279BY infected in Swiss mice (Mus musculus) assessed as reduction in parasitaemia level at 180 mg, perorally relative to control; type: functional; parameters: scale not given: the % may be the effect or the level left; procedure, shortened: as §1
[9] = test system: Plasmodium vinckei petteri; test: Antimalarial activity against Plasmodium vinckei petteri 279BY infected in Swiss mice (Mus musculus) assessed as reduction in parasitaemia level at 90 mg/kg, perorally relative to control; type: functional; parameters: scale not given: the % may be the effect or the level left; conditions: route oral; procedure, shortened: as §1

SMILES	ED50 [1] [mg/kg]	ED50 [2] [mg/kg]	IC50 (Plasmodium falciparum) [nM]	further results
O=c1[nH]c(CCCCCCCCCCCCc2noc(=O)[nH]2)no1	100	> 20	–	–
CCn1c(CCCCCCCCCCCCc2noc(=O)n2CC)noc1=O	> 20	> 10	10000	–
CNC(=N)CCCCCCCCCCCCC(=N)NC.Cl.Cl	> 180	–	14.4	Activity [3]: inactive; Activity (Mus musculus [4]): Toxic
CN/C(CCCCCCCCCCCC/C(=N/O)NC)=N\O	> 180	–	10100	Activity (Mus musculus [5]): Toxic; Activity [6]: 44%
O/N=C(/CCCCCCCCCCCC/C(=N/O)NCc1ccccc1)NCc1ccccc1	> 90	> 20	1040	–
Cc1c(CCO)sc[n+]1CCCCCCCCCCCC[n+]1csc(CCO)c1C.[Br-].[Br-] [ALBITIAZOLIUM BROMIDE]	13	0.2	–	–
N/C(CCCCCCCCCCCC/C(N)=N/O)=N\O	120	–	–	–
O=c1onc(CCCCCCCCCCCCc2noc(=O)n2Cc2ccccc2)n1Cc1ccccc1	> 90	> 20	4950	–
Cl.Cl.N=C(N)CCCCCCCCCCCCC(=N)N	> 100	> 10	–	Activity [3]: inactive
CCNC(=N)CCCCCCCCCCCCC(=N)NCC.Cl.Cl	> 180	6.3	9.4	ED50 [7]: 6.3 mg/kg
Cn1c(CCCCCCCCCCCCc2noc(=O)n2C)noc1=O	> 45	> 20	–	–
COCCN/C(CCCCCCCCCCCC/C(=N/O)NCCOC)=N\O	> 180	–	2950	Activity [8]: 16%; Activity (Mus musculus [5]): Toxic; Activity [6]: 33%
COCCNC(=N)CCCCCCCCCCCCC(=N)NCCOC.Cl.Cl	> 90	8	9.2	ED50 [7]: 8 mg/kg
Cl.Cl.N=C(CCCCCCCCCCCCC(=N)NCc1ccccc1)NCc1ccccc1	> 90	> 20	4.6	Activity [3]: inactive
COCCn1c(CCCCCCCCCCCCc2noc(=O)n2CCOC)noc1=O	90	> 20	6450	Activity [9]: 50%
CCN/C(CCCCCCCCCCCC/C(=N/O)NCC)=N\O	> 180	3.1	6200	Activity [8]: 20%; Activity [6]: 76%
